Assay [1] concerns the target T1, Mitogen-activated protein kinase kinase kinase 9 (Homo sapiens, UniProt P80192). The assay can be described thus: Inhibition of GST-fused human MLK1. An outline of the steps:
(§1)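 GST fusions of human MLK kinase domains from baculovirus (50 ng MLK1_KD, 150 ng MLK2_KD/LZ, 100 ng MLK3_KD), substrate 500 µg/mL myelin basic protein. Buffer 20 mM Hepes pH 7.2, 5 mM EGTA, 15 mM MgCl2, 1 mM DTT, 25 mM β-glycerophosphate, 0.1% BSA, 2% DMSO.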
Target sequence in this assay (P80192 whole entry, the tested form may be a part): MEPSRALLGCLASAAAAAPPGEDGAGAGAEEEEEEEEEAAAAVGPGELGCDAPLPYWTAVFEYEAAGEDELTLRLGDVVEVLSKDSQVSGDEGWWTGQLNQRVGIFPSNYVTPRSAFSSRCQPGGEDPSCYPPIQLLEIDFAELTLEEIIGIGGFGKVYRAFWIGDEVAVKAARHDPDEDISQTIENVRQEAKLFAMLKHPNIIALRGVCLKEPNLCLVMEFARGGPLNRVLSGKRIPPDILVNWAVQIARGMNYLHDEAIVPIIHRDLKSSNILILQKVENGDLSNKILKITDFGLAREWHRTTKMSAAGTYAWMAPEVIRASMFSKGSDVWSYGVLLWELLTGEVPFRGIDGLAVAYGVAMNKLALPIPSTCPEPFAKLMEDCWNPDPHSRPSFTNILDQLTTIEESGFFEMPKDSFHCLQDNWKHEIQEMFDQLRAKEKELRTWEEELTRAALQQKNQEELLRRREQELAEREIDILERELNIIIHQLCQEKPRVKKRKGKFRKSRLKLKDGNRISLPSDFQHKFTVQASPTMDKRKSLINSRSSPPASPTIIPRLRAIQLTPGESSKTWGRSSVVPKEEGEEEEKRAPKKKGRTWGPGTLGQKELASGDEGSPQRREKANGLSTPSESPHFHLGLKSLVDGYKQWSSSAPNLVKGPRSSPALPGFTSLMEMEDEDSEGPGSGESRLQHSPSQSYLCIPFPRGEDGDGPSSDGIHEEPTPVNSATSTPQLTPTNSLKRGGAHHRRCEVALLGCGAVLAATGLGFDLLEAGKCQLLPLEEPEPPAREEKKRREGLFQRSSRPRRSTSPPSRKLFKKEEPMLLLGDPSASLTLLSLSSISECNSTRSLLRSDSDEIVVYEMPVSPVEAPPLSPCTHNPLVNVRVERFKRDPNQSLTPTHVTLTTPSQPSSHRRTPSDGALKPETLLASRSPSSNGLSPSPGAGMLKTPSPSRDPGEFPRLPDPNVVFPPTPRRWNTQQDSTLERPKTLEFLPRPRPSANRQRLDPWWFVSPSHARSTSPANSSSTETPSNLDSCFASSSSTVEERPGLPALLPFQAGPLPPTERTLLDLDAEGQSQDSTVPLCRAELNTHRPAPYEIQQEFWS

The target of assay [2] is T2, Mitogen-activated protein kinase kinase kinase 11 (Homo sapiens, UniProt Q16584). The assay is described as follows: Inhibition of GST-fused human MLK3 at 1 uM. An outline of the steps:
(§2)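 Baculovirus-expressed GST fusions of human MLK1 or MLK3 kinase domain (50 ng MLK1, 100 ng MLK3), myelin basic protein substrate at 500 µg/mL.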
Target sequence in this assay (Q16584 whole entry, looked up, the tested form may be a part): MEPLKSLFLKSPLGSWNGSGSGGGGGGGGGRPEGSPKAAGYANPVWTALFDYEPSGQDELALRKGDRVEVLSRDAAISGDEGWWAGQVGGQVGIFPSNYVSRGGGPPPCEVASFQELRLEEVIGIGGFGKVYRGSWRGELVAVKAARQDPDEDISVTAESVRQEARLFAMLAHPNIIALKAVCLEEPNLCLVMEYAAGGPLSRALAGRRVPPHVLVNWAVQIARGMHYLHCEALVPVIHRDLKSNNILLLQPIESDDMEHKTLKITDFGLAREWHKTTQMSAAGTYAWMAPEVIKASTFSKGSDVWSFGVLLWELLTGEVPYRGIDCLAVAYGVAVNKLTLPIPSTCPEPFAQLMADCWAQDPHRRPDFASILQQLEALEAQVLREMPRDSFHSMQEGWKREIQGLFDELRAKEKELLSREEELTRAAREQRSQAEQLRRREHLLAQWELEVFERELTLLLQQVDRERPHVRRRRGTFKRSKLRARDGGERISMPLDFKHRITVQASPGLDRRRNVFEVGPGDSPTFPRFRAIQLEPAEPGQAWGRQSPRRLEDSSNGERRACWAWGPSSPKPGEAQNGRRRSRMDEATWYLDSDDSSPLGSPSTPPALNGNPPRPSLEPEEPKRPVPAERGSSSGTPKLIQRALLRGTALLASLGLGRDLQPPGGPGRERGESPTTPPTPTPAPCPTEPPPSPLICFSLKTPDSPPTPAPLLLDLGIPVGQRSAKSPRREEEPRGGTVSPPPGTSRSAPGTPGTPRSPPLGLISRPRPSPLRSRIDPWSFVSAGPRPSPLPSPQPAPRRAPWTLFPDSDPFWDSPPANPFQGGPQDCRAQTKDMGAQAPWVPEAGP

In assay [3] the target is T1, Mitogen-activated protein kinase kinase kinase 9. The assay is described as follows: Inhibition of GST-fused human MLK1 expressed in CHO cells assessed as MKK4 phosphorylation. The class given is cell-based. An outline of the steps:
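CHO cells transfected with MLK1 plus dominant-negative MKK4 cDNA; phospho-MKK4 quantified by ELISA; IC50 derived.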
Target sequence in this assay (P80192 whole entry, the tested form may be a part): as the sequence (P80192 whole entry, the tested form may be a part) above

The target in assay [4] is T2, Mitogen-activated protein kinase kinase kinase 11. The assay can be described thus: Inhibition of GST-fused human MLK3. The method in brief: as §1
Target sequence in this assay (Q16584 whole entry, the tested form may be a part): as the sequence (Q16584 whole entry, looked up, the tested form may be a part) above
Assay [5] addresses T1, Mitogen-activated protein kinase kinase kinase 9. The assay is described as follows: Inhibition of GST-fused human MLK1 at 1 uM. The method in brief:
as §2
Target sequence in this assay (P80192 whole entry, looked up, the tested form may be a part): as the sequence (P80192 whole entry, the tested form may be a part) above

For `O=C1NCc2c1c1c(c3c2c2ccccc2n3CCO)CCc2cc(OC3CCCC3)ccc2-1`, the IC50 (usually the concentration at which inhibition is half-maximal) turned out to be 49 nM in assay [1] and 345 nM in assay [3]. Moreover, the inhibition (as a rule, the drop in the measured response relative to a control, in per cent) in assay [2] was determined as 32%.

On to `CC(C)Oc1ccc2c(c1)CCc1c-2c2c(c3c1[nH]c1ccccc13)CNC2=O`, for which the figures for the IC50 in assay [1], in assay [4] and in assay [3] were 66 nM, 159 nM and 196 nM, respectively.

Consider `O=C1NCc2c1c1c(c3[nH]c4ccccc4c23)CCc2cc(O)ccc2-1`, for which the inhibition turned out to be 9% in assay [5] and 0% in assay [2].

On to `N#CCOc1ccc2c(c1)CCc1c-2c2c(c3c4ccccc4n(CCO)c13)CNC2=O`, for which the inhibition turned out to be 30% in assay [5] and 8% in assay [2].

In the case of `O=C1NCc2c1c1c(c3c2c2ccccc2n3CCO)CCc2cc(OCCO)ccc2-1`, the inhibition in assay [2] is 46%.

For `COCCOc1ccc2c(c1)CCc1c-2c2c(c3c4ccccc4n(CCO)c13)CNC2=O`, the inhibition in assay [5] was found to be 52%; in assay [2], 40%.

For the compound `O=C1NCc2c1c1c(c3c2c2ccccc2n3CCO)CCc2cc(OCCOCc3ccccc3)ccc2-1`, the values for the inhibition in assay [5] and in assay [2] were 9% and 0%, respectively.

For `COc1ccc2c(c1)CCc1c-2c2c(c3c1[nH]c1ccccc13)CNC2=O`, the results for the IC50 in assay [1] and in assay [4] were 188 nM and 274 nM, respectively.

Consider `O=C1NCc2c1c1c(c3c2c2ccccc2n3CCO)CCc2cc(OCC3CC3)ccc2-1`, for which the inhibition was found to be 30% in assay [5] and 32% in assay [2].

As for `N#CCCCOc1ccc2c(c1)CCc1c-2c2c(c3c4ccccc4n(CCO)c13)CNC2=O`, the inhibition in assay [5] was 58%; in assay [2] it was 46%.

For `O=C1NCc2c1c1c(c3c2c2ccccc2n3CCO)CCc2ccccc2-1`, the inhibition in assay [5] was found to be 14%. In addition, the IC50 in assay [4] is 1000 nM.

In the case of `O=C1NCc2c1c1c(c3c2c2ccccc2n3CCO)CCc2cc(O)ccc2-1`, the figures for the inhibition in assay [5] and in assay [2] were 32% and 30%, respectively.

On to `O=C1NCc2c1c1c(c3c2c2ccccc2n3CCO)CCc2cc(OC3CCCCC3)ccc2-1`, for which the inhibition in assay [5] was determined as 35%; in assay [2], 4%.

`COc1ccc2c(c1)CCc1c-2c2c(c3c4ccccc4n(CCCO)c13)CNC2=O`: the values for the IC50 in assay [1] and in assay [4] were 101 nM and 87 nM, respectively.

For `O=C1NCc2c1c1c(c3c2c2ccccc2n3CCO)CCc2cc(OCc3ccccn3)ccc2-1`, the inhibition was found to be 36% in assay [5] and 30% in assay [2].

The values above are taken from ChEMBL document CHEMBL1140055, “Mixed-lineage kinase 1 and mixed-lineage kinase 3 subtype-selective dihydronaphthyl[3,4-a]pyrrolo[3,4-c]carbazole-5-ones: optimization, mixed-lineage kinase 1 crystallography, and oral in vivo activity in 1-methyl-4-phenyltetrahydropyridine models” (J Med Chem, 2008).
